Source: PubChem BioAssay
Only some compounds are listed: those with a hit (about 1.8% of all), similar ones and a draw of the others.
M5 ag = CHRM5 agonism in calcium assay; P08912; CHO-K1 hM5 cells, Fluo-8 calcium fluorescence; 0% DMSO wells, 100% maximal acetylcholine response; activation, % at 3 µM; 0.19% of 360,000 active;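 active = activation above the run's mean over test compounds plus 3 SD, cut at about 23% in these data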;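 note: signal is peak over basal fluorescence ratio across the kinetic read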
CHRM4 antagonist = blocks acetylcholine activation of human M4 receptor; CHO-hM4 cells, ACh EC80, Fluo-8 calcium fluorescence; P08173; inhibition, % at 3 µM; 0.73% of 360,000 active;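 active = inhibition above its plate's cutoff, the mean inhibition of sample wells plus 3 SD, cut at about 27% in these data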;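 note: 0% = acetylcholine EC80 with DMSO and 100% = DMSO without agonist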
Target sequence (P08173 whole entry, looked up): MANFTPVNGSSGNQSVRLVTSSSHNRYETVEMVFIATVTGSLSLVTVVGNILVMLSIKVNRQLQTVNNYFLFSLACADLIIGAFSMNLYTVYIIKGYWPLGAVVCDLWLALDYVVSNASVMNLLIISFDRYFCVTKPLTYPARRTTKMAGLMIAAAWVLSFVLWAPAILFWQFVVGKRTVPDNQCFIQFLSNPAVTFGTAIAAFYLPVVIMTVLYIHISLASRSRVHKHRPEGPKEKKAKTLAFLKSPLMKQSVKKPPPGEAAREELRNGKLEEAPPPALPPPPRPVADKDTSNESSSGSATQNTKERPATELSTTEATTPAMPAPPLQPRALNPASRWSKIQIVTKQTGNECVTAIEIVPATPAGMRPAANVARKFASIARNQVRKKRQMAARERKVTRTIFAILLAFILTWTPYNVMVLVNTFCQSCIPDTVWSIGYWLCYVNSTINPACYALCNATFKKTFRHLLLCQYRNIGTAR
M5 PAM = potentiates acetylcholine response at human M5 receptor; activation, % at 3 µM; P08912; CHO-K1 hM5, Fluo-8 calcium, ACh EC20 PAM; 0% = ACh EC20, 100% = ACh EC100; 0.3% of 360,000 active;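 active = activation above the run cutoff, the mean activation of all test compounds plus 3 SD, cut at about 18% in these data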
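system = human M5 receptor in CHO-K1 cells | reagent = EC20 acetylcholine as agonist stimulus | compound dosing = single-point, 3 µM nominal | incubation = Fluo-8 loading 80 min at 37 °C plus 30 min room temperature | detection = Fluo-8 calcium dye fluorescence, kinetic read | benchmarks = low control EC20 acetylcholine (0%), high control EC100 acetylcholine (100%)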
CHRM4 agonist = agonists of human muscarinic M4 receptor (CHRM4); 0.14% of 360,000 active; CHO-K1 hM4/Gqi5, Fluo-8 calcium fluorescence; vehicle 0%, full acetylcholine response 100%; P08173; activation, % at 3 µM;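 active = activation above the run mean over all test wells plus 3 SD, cut at about 32% in these data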;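 note: peak over basal fluorescence ratio per well then scaled between controls; 0% = DMSO wells and 100% = acetylcholine at EC100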
CHRM5 antagonist = blocks acetylcholine activation of human M5 receptor | AID 624040 | inhibition, % at 3 µM | 0.59% of 360,000 active | CHO-hM5 cells, Fluo-8 calcium fluorescence, ACh EC80;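 active = inhibition above a per-plate cutoff, the mean of that plate's test compounds plus 3 SD, cut at about 27% in these data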;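 note: 0% = acetylcholine EC80 with DMSO and 100% = DMSO without agonist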
CHRM4 PAM = positive allosteric modulators of human muscarinic M4 receptor. CHO-K1 hM4/Gqi5, Fluo-8 calcium fluorescence, ACh EC20; 0% = ACh EC20, 100% = maximal ACh. P08173. 0.4% of 360,000 active. AID 624126. activation, % at 3 µM;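 active = activation above its plate's cutoff, the mean activation of sample wells plus 3 SD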
The depositor's hits bear a star; ! = a repeat was not active.

SMILES | M5 ag | CHRM4 antagonist | M5 PAM | CHRM4 agonist | CHRM5 antagonist | CHRM4 PAM
O=C(OCC(=O)N1CCc2ccccc21)C1=COCCO1 | 2 | 10 | 6 | -1 | -9 | 29*
CCc1cccc(OCCOC(=O)CNS(=O)(=O)c2ccc(NC(C)=O)cc2)c1 | -2 | 3 | -3 | 3 | 2 | -2
CCc1nc2ccc(C(=O)NCCC(C)C)cn2c1N(CC)CCOC | -1 | -4 | -2 | 0 | -6 | 1
CCN(CC)CCn1c2c(c(SCC(=O)Nc3cc(C)on3)nc1=O)CCCC2 | -7 | -7 | -3 | 1 | 0 | 7
CCOC(=O)Nc1ccc2c(c1)N(C(=O)CCN1CCN(C)CC1)c1ccccc1S2 | -5 | 5 | -5 | 1 | -4 | -6
CN(C)S(=O)(=O)c1cccc(C(=O)OCC(=O)Nc2sccc2C(N)=O)c1 | 15 | 38* | -20 | 30 | 16 | -20
CC1CN=C(NC2CCCCC2C)S1 (stereo unspecified) | -5 | 27* | 3 | 0 | 1 | -9
CCNC(=O)C1(C)CCCN(Cc2ccc3ccccc3c2Br)C1 (stereo unspecified) | -3 | 35* | -4 | 1 | 8 | -12
COc1ccc2[nH]c3c(c2c1)CCN1C(=O)C(CC(=O)NCc2ccco2)C[C@H](C(=O)N2CCCCC2)[C@@]31CCc1ccccc1 (stereo partly specified) | 1 | -2 | -4 | 0 | 9 | -2
CCn1cc(Cl)c(C(=O)Nc2ccccc2C(N)=O)n1 | 0 | 6 | 2 | 2 | 2 | -11
Cc1ccc(/C=C/C(=O)OCC(=O)NC(C)C)o1 | 4 | 2 | 8 | 2 | -2 | 11
O=C(NCc1ccc(F)c(F)c1)c1cccc2c(-c3cccnc3)coc12 | 6 | 2 | -13 | 17 | 13 | -7
COC(=O)N(C)C[C@H]1OCc2cn(nn2)CCCC(=O)N([C@@H](C)CO)C[C@@H]1C | 2 | -8 | -2 | 0 | 1 | 4
O=S(=O)(Nc1nc2ccccc2[nH]1)c1ccc2ccccc2c1 | -7 | 70* | -16 | 2 | 39* | -33
CC1=C/C(=N\OS(=O)(=O)c2ccccc2)C(C)=CC1=O | 44* | 70* | -26 | 18 | 66* | -16
CC[C@H](C)Cc1cn([C@@H](CCCCN)C(=O)NCCCCCCCCCCC(=O)N2CCNCC2)nn1 | -10 | -5 | 7 | 0 | 3 | 3
CSc1ccc(/C=c2\s/c(=C\C(=O)C(C)(C)C)n(CC(=O)NCCC3=CCCCC3)c2=O)cc1 | 0 | 3 | 0 | 3 | -9 | 9
OC[C@@H]1CN(Cc2ccc(F)cc2)C[C@H](n2cnc3c(NCc4ccncc4)ncnc32)O1 | 1 | -15 | -1 | 4 | 2 | 4
C[n+]1c2cc(N)ccc2cc2ccc(N)cc21 | 44* | 27*! | -9 | 94* | 19 | -16
O=C(Nc1ccc(F)c(Cl)c1)c1ccc2c(c1)OCO2 | -7 | -5 | 6 | 2 | -14 | -1
Cc1cc(-c2cn3ccccc3n2)c(C)n1-c1ccccc1 | -6 | 41* | -15 | 0 | -1 | -22
CC(=O)Nc1cccc(NC(=O)Cc2cccs2)c1 | 0 | 9 | -7 | 0 | 11 | -7
Cc1ccccc1NC(=S)NN1CCN(C)CC1 | -10 | 3 | 2 | 1 | -2 | 30*
CN1CCCC1CCOC(C)(c1ccccc1)c1ccc(Cl)cc1 (stereo unspecified) | 3 | 98* | -18 | 15 | 98* | -18
O=C(NCC1CCCO1)c1cc2nc(-c3ccco3)cc(C(F)(F)Cl)n2n1 (stereo unspecified) | -4 | 5 | 6 | 1 | -5 | 10
CCN(CC)C(=S)Nc1ccc2nc3n(c(=O)c2c1)CCCCC3 | -2 | -8 | 2 | 1 | 1 | 3
COC(=O)c1ccc2c(c1)C(C)(C)C(/C=C/c1ccc(OC)c(OC)c1OC)=[N+]2C | -5 | 32* | -7 | 1 | -2 | -9
